According to ChEMBL document CHEMBL2203173 (J Med Chem, 2012):
Active and inactive are the calls of the source. The rule behind the calls is not given here.

Legend:
[1] = test system: SK-N-MC; assay: Antiproliferative activity at human SK-N-MC cells after 72 hrs by MTT assay; format: functional, cell-based
[2] = test system: DMS-53; assay: Antitumor activity against human DMS53 cells xenografted in BALB/c nu/nu mouse assessed as reduction in tumor weight at 8 mg/kg, iv administered for 5 days per week measured after 21 days (reference value: 0.830.11 g); format: functional, organism-based; design: dose 8 mg/kg
Outline: (§1)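 Nude mice bearing DMS-53 xenografts began dosing once tumors reached 100 mm3. Agents given iv by tail vein 5 days/week in vehicle of 30% propylene glycol/saline, with vehicle controls. Net tumor volume followed for 21 days. Mice sacrificed on day 21 and tumors excised and wet-weighed.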

[3] = test system: DMS-53; assay: Antitumor activity against human DMS53 cells xenografted in BALB/c nu/nu mouse assessed as reduction in tumor weight at 4 mg/kg, iv administered for 5 days a week measured after 21 days (reference value: 0.830.11 g); format: functional, organism-based; design: dose 4 mg/kg; outline: as §1
[4] = test system: DMS-53; assay: Antitumor activity against human DMS53 cells xenografted in BALB/c nu/nu mouse assessed as reduction of tumor volume at 4 mg/kg, iv administered for 5 days a week measured after 21 days (RVb = 922 94 mm'3); format: functional, organism-based; design: dose 4 mg/kg; outline: as §1
[5] = test system: DMS-53; assay: Antitumor activity against human DMS53 cell xenografted BALB/c nu/nu mouse assessed as reduction in tumor volume at 10 mg/kg, po administered for 3 times a week measured after 20 days (reference value: 997 155 mm'3); format: functional, organism-based; design: dose 10 mg/kg
Outline: (§2)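 DMS-53 xenograft nude mice gavaged 3 times/week with agent in 30% propylene glycol/saline or with vehicle alone. Net tumor volume followed for 20 days; the study ended when control tumors neared the 1000 mm3 ethical limit. Tumors excised and wet-weighed on day 20. n = 6–11 mice/condition, mean ± SD.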

[6] = test system: DMS-53; assay: Antitumor activity against human DMS53 cells xenografted in BALB/c nu/nu mouse assessed as reduction of tumor volume at 8 mg/kg, iv administered for 5 days a week measured after 21 days (RVb = 922 94 mm'3); format: functional, organism-based; design: dose 8 mg/kg; outline: as §1
[7] = test system: DMS-53; assay: Antitumor activity against human DMS53 cell xenografted BALB/c nu/nu mouse assessed as reduction in tumor volume at 20 mg/kg, po administered for 3 times a week measured after 20 days (reference value: 997 155 mm'3); format: functional, organism-based; design: dose 20 mg/kg; outline: as §2
[8] = test system: Mus musculus; assay: Toxicity in BALB/c nu/nu mouse xenografted with human DMS53 cells assessed as change in hematopoetic cells in splenic red pulp at 0.75 mg/kg, iv administered for 5 days a week measured after 21 days by hematoxylin and eosin staining method; format: organism-based, DMS-53; design: dose 0.75 mg/kg, route intravenous; settings: in vivo, 504 h
Outline: (§3)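 DMS-53 xenograft nude mice, dosed from 100 mm3 tumor volume. Reference chelator given iv via tail vein as the base form, 5 days/week for 21 days, vehicle 30% propylene glycol/saline. Organs taken at sacrifice on day 21, stained with H&E, Perls' and Gomori Trichrome, and examined by an independent veterinary pathologist.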

[9] = test system: Mus musculus; assay: Toxicity in BALB/c nu/nu mouse xenografted with human DMS53 cells assessed as change in platelet count at 0.75 mg/kg, iv administered for 5 days a week measured after 21 days; format: organism-based, DMS-53; design: dose 0.75 mg/kg, route intravenous; settings: in vivo, 504 h
Outline: (§4)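 Nude mice carrying DMS-53 xenografts (treatment from 100 mm3) received iv tail-vein doses in 30% propylene glycol/saline, 5 days/week for 21 days. Hematological indices (RBC, hemoglobin, hematocrit, reticulocytes, WBC, platelets) were then compared with vehicle controls.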

[10] = test system: Mus musculus; assay: Toxicity in BALB/c nu/nu mouse xenografted with human DMS53 cells assessed as change in reticulocyte count at 0.75 mg/kg, iv administered for 5 days a week measured after 21 days; format: organism-based, DMS-53; design: dose 0.75 mg/kg, route intravenous; settings: in vivo, 504 h; outline: as §4
[11] = test system: Mus musculus; assay: Toxicity in BALB/c nu/nu mouse xenografted with human DMS53 cells assessed as change in hemoglobin level at 0.75 mg/kg, iv administered for 5 days a week measured after 21 days; format: organism-based, DMS-53; design: dose 0.75 mg/kg, route intravenous; settings: in vivo, 504 h
Outline: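 DMS-53 xenografts in nude mice; dosing started at 100 mm3 tumor volume. Agents given iv via tail vein, 5 days/week for 21 days, vehicle 30% propylene glycol/saline, vehicle-treated controls. Mice sacrificed day 21. Body and organ weights and hematological indices recorded. Spleen, kidney, liver, heart, lungs and brain were stained with H&E, Perls' and Gomori Trichrome and read by an independent veterinary pathologist.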

[12] = test system: Mus musculus; assay: Toxicity in BALB/c nu/nu mouse xenografted with human DMS53 cells assessed as change in RBC count at 0.75 mg/kg, iv administered for 5 days a week measured after 21 days; format: organism-based, DMS-53; design: dose 0.75 mg/kg, route intravenous; settings: in vivo, 504 h
[13] = test system: Mus musculus; assay: Toxicity in BALB/c nu/nu mouse xenografted with human DMS53 cells assessed as change in organ weight at 0.75 mg/kg, iv administered for 5 days a week measured after 21 days; format: organism-based, DMS-53; design: dose 0.75 mg/kg, route intravenous; settings: in vivo, 504 h
Outline: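 DMS-53 xenograft-bearing nude mice, treatment started at 100 mm3 tumour volume: iv tail-vein dosing in 30% propylene glycol/saline, 5 days/week for 21 days. Organs were weighed at sacrifice and compared with vehicle-control mice.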

[14] = test system: Mus musculus; assay: Toxicity in human DMS53 cells xenografted BALB/c nu/nu mouse assessed as body weight change at 0.75 mg/kg, iv administered for 5 days a week measured after 21 days; format: organism-based, DMS-53; design: dose 0.75 mg/kg, route intravenous; settings: in vivo, 504 h
Outline: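 Body weights of DMS-53 xenograft-bearing nude mice were followed over 21 days of iv tail-vein dosing, 5 days/week, in 30% propylene glycol/saline, beginning at 100 mm3 tumour volume. Values are the average body weight per group.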

[15] = test system: DMS-53; assay: Antitumor activity against human DMS53 cells xenografted BALB/c nu/nu mouse assessed as reduction of tumor volume at 0.75 mg/kg, iv administered for 5 days a week measured after 21 days (RVb = 922 94 mm'3); format: functional, organism-based; design: dose 0.75 mg/kg; outline: as §1
[16] = test system: MRC5; assay: Antiproliferative activity at human MRC5 cells after 72 hrs by MTT assay; format: functional, cell-based; settings: MRC5, 72 h
[17] = test system: A549; assay: Antiproliferative activity at human A549 cells after 72 hrs by MTT assay; format: functional, cell-based; settings: Homo sapiens, A549, 72 h
[18] = test system: DMS-53; assay: Antiproliferative activity at human DMS53 cells after 72 hrs by MTT assay; format: functional, cell-based; settings: Homo sapiens, DMS-53, 72 h
[19] = test system: SK-N-MC; assay: Induction of 59Fe mobilization in human SK-N-MC cells at 25 uM after 3 hrs by gamma-scintillation counter; format: functional
Outline: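 SK-N-MC cells prelabeled with 59Fe-transferrin (0.75 μM) for 3 h/37 °C, then washed four times on ice with ice-cold PBS. Cells reincubated with or without chelators (25 μM) for 3 h/37 °C. Released 59Fe given as % of cellular 59Fe. Mean ± SD of three experiments.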

[20] = test system: SK-N-MC; assay: Inhibition to 59Fe uptake from 59Fe-transferrin in human SK-N-MC cells at 25 uM after 3 hrs; format: functional; design: scale not given: the % may be the effect or the level left
Outline: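 SK-N-MC cells labeled with 59Fe-transferrin (0.75 μM) for 3 h/37 °C with or without chelators (25 μM). Cells washed four times on ice with ice-cold PBS. Internalized 59Fe separated with Pronase (1 mg/mL) and expressed as % of control. Mean ± SD of three experiments.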

[21] = test system: Mus musculus; assay: Toxicity in BALB/c nu/nu mouse xenografted with human DMS53 cells assessed as cardiac fibrosis at 0.75 mg/kg, iv administered for 5 days a week measured after 21 days by […]; format: organism-based, Heart, DMS-53; design: dose 0.75 mg/kg, route intravenous; settings: in vivo, 504 h
Outline: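 DMS-53 xenograft nude mice given agents iv by tail vein 5 days/week in 30% propylene glycol/saline for 21 days. At sacrifice, heart sections were stained with Gomori Trichrome to detect fibrosis. Spleen, kidney, liver, heart, lungs and brain were also stained with H&E and Perls' and examined by an independent veterinary pathologist.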

[22] = test system: Mus musculus; assay: Toxicity in BALB/c nu/nu mouse xenografted with human DMS53 cells assessed as change in lungs histology at 0.75 mg/kg, iv administered for 5 days a week measured after 21 days by hematoxylin and eosin staining method; format: organism-based, DMS-53; design: dose 0.75 mg/kg, route intravenous; settings: in vivo, 504 h; outline: as §3
[23] = test system: Mus musculus; assay: Toxicity in BALB/c nu/nu mouse xenografted with human DMS53 cells assessed as change in brain histology at 0.75 mg/kg, iv administered for 5 days a week measured after 21 days by hematoxylin and eosin staining method; format: organism-based, DMS-53; design: dose 0.75 mg/kg, route intravenous; settings: in vivo, 504 h; outline: as §3
[24] = test system: Mus musculus; assay: Toxicity in BALB/c nu/nu mouse xenografted with human DMS53 cells assessed as hepatocellular fibrosis at 0.75 mg/kg, iv administered for 5 days a week measured after 21 days by hematoxylin and eosin staining method; format: organism-based, DMS-53; design: dose 0.75 mg/kg, route intravenous; settings: in vivo, 504 h
Outline: (§5)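 Nude mice with DMS-53 xenografts dosed by tail-vein iv injection in 30% propylene glycol/saline, starting at 100 mm3 tumour volume, 5 days/week for 21 days. Spleen, kidney, liver, heart, lungs and brain were stained with H&E, Perls' (Fe loading) and Gomori Trichrome (fibrosis) by standard methods, and an independent veterinary pathologist examined them.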

[25] = test system: Mus musculus; assay: Toxicity in BALB/c nu/nu mouse xenografted with human DMS53 cells assessed as hepatocellular necrosis at 3 mg/kg, iv administered for 5 days a week measured after 21 days by hematoxylin and eosin staining method; format: organism-based, DMS-53; design: dose 3 mg/kg, route intravenous; settings: in vivo, 504 h; outline: as §5
[26] = test system: Mus musculus; assay: Toxicity in BALB/c nu/nu mouse xenografted with human DMS53 cells assessed as hepatocellular necrosis at 0.75 mg/kg, iv administered for 5 days a week measured after 21 days by hematoxylin and eosin staining method; format: organism-based, DMS-53; design: dose 0.75 mg/kg, route intravenous; settings: in vivo, 504 h; outline: as §5
[27] = test system: Mus musculus; assay: Toxicity in BALB/c nu/nu mouse xenografted with human DMS53 cells assessed as vacuolation at 0.75 mg/kg, iv administered for 5 days a week measured after 21 days by hematoxylin and eosin staining method; format: organism-based, DMS-53; design: dose 0.75 mg/kg, route intravenous; settings: in vivo, 504 h; outline: as §5

Q: With `CN(C(=S)NN=C(c1ccccn1)c1ccccn1)c1ccccc1` as the compound, how does the IC50 [1] read?
A: 6 nM

Q: With `CN(C(=S)NN=C(c1ccccn1)c1ccccn1)C1CCCCC1` as the compound, how does the Activity [2] read?
A: Active

Q: And the Activity [3]?
A: Active

Q: What about the Activity [4] of the same compound?
A: Active

Q: What about the Activity [5] of the same compound?
A: Active

Q: And the Activity [6]?
A: Active

Q: And the Activity [7]?
A: Active

Q: How did the Activity [8] turn out when `CN(C)C(=S)NN=C(c1ccccn1)c1ccccn1` was run?
A: Non-toxic

Q: What about the Activity [9] of the same compound?
A: Non-toxic

Q: And the Activity [10]?
A: Non-toxic

Q: What about the Activity [11] of the same compound?
A: Non-toxic

Q: And the Activity [12]?
A: Non-toxic

Q: And the Activity [13]?
A: Non-toxic

Q: And the Activity [14]?
A: Non-toxic

Q: What about the Activity [15] of the same compound?
A: Active

Q: And the IC50 [16]?
A: > 10000 nM

Q: What about the IC50 [17] of the same compound?
A: 20 nM

Q: And the IC50 [18]?
A: 10 nM

Q: What about the Activity [19] of the same compound?
A: 45%

Q: What about the Activity [20] of the same compound?
A: 3.5%

Q: And the Activity [21]?
A: Toxic

Q: And the Activity [22]?
A: Non-toxic

Q: And the Activity [23]?
A: Non-toxic

Q: And the Activity [24]?
A: Non-toxic

Q: And the Activity [25]?
A: Non-toxic

Q: And the Activity [26]?
A: Non-toxic

Q: What about the Activity [27] of the same compound?
A: Toxic
